Activity calls are given as the source filed them. No cut-off for these calls is given here.
Legend:
[1] = molecular target: Calcium/calmodulin-dependent protein kinase kinase 2 (Homo sapiens) (UniProt Q96RR4); experiment: Inhibition of CAMKK2 (unknown origin) assessed as remaining activity at 1 uM by Kinome scan method relative to control
How it was run: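 Active-site-dependent competition-binding profiling (KINOMEscan) at 1 μM against a 468-kinase panel; compound supplied from a 10 mM DMSO stock. Read-out is ctrl% = (test signal − positive control signal)/(negative control signal − positive control signal) × 100. DMSO is the negative control (100%) and a control compound the positive control (0%). Lower ctrl% means tighter binding.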

[2] = molecular target: Serine/threonine-protein kinase 17A (Homo sapiens) (UniProt Q9UEE5); experiment: Inhibition of DRAK1 (unknown origin) assessed as remaining activity at 1 uM by Kinome scan method relative to control
Serine/threonine-protein kinase 17A (Homo sapiens), sequence (Q9UEE5 whole entry): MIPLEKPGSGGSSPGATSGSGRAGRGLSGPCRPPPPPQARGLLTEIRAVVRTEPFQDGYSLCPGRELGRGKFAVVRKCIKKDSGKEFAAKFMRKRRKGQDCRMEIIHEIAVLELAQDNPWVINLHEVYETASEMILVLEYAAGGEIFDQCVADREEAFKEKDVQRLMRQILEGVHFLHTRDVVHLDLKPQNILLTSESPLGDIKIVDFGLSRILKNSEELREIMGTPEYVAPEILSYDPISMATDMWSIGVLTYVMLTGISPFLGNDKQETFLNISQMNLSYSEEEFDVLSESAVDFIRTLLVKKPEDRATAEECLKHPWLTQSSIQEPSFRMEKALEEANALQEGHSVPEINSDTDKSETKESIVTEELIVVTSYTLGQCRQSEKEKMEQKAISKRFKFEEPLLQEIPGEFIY

[3] = molecular target: Dual specificity tyrosine-phosphorylation-regulated kinase 2 (Homo sapiens) (UniProt Q92630); experiment: Inhibition of DYRK2 (unknown origin) assessed as remaining activity at 1 uM by Kinome scan method relative to control
[4] = tested on: Epidermal growth factor receptor (Homo sapiens), P00533 [L858R]; experiment: Inhibition of EGFR L858R mutant (unknown origin) assessed as remaining activity at 1 uM by Kinome scan method relative to control
[5] = tested on: Epidermal growth factor receptor (Homo sapiens), P00533 [L861Q]; experiment: Inhibition of EGFR L861Q mutant (unknown origin) assessed as remaining activity at 1 uM by Kinome scan method relative to control
[6] = molecular target: Ephrin type-A receptor 6 (Homo sapiens) (UniProt Q9UF33); experiment: Inhibition of EPHA6 (unknown origin) assessed as remaining activity at 1 uM by Kinome scan method relative to control
[7] = molecular target: Focal adhesion kinase 1 (Homo sapiens) (UniProt Q05397); experiment: Inhibition of FAK (unknown origin) assessed as remaining activity at 1 uM by Kinome scan method relative to control
Focal adhesion kinase 1 (Homo sapiens), sequence (Q05397 2-1052 limits assumed): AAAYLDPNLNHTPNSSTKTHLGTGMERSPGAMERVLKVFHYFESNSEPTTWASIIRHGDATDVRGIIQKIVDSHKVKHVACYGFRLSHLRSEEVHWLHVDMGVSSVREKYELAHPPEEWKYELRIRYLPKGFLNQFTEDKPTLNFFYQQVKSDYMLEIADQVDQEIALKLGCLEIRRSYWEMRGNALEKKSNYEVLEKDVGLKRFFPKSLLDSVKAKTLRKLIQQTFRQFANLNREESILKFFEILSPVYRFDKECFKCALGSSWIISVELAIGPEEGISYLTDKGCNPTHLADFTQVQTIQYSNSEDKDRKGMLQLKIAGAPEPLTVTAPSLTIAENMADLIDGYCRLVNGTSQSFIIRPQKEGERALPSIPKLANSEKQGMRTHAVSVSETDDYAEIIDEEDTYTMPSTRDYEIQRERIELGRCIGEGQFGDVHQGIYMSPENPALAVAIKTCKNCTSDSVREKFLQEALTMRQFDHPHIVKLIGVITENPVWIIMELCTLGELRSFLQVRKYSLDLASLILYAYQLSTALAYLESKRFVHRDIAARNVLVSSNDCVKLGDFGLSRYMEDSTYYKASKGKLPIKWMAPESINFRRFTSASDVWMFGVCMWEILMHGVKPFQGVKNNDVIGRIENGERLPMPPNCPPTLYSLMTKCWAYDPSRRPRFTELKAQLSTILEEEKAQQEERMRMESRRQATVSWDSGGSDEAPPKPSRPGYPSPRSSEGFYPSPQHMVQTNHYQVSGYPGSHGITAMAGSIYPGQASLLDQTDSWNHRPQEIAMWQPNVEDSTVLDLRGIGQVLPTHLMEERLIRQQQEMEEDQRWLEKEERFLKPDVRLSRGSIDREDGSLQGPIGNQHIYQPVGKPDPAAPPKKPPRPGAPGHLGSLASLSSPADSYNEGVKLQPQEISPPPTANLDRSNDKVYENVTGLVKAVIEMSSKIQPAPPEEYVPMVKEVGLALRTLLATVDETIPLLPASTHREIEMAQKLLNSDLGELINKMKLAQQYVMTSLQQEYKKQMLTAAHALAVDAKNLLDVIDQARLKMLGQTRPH

[8] = tested on: Mast/stem cell growth factor receptor Kit (Homo sapiens), P10721 [A829P]; experiment: Inhibition of KIT A829P mutant (unknown origin) assessed as remaining activity at 1 uM by Kinome scan method relative to control
[9] = molecular target: Serine/threonine-protein kinase Nek11 (Homo sapiens) (UniProt Q8NG66); experiment: Inhibition of NEK11 (unknown origin) assessed as remaining activity at 1 uM by Kinome scan method relative to control
Serine/threonine-protein kinase Nek11 (Homo sapiens), sequence (Q8NG66 whole entry): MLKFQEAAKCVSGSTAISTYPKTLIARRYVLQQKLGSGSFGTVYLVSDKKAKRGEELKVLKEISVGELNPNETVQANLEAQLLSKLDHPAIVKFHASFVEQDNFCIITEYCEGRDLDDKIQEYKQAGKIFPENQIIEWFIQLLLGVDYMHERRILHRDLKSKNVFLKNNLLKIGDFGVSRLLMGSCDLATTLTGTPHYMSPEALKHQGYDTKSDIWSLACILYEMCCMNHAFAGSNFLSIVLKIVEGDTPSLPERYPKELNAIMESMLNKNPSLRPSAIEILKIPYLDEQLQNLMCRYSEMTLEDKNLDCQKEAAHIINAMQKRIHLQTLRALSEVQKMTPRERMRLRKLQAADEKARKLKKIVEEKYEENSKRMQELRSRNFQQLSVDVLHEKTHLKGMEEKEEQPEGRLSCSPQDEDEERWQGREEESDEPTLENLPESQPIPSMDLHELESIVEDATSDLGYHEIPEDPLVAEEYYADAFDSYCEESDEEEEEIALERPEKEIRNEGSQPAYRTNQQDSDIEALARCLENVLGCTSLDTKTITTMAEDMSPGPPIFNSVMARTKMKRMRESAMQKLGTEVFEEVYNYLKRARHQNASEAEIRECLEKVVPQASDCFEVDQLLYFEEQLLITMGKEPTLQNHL

[10] = molecular target: Cyclin-dependent kinase 18 (Homo sapiens) (UniProt Q07002); experiment: Inhibition of PCTK3 (unknown origin) assessed as remaining activity at 1 uM by Kinome scan method relative to control
[11] = molecular target: Serine/threonine-protein kinase pim-1 (Homo sapiens) (UniProt P11309); experiment: Inhibition of PIM1 (unknown origin) assessed as remaining activity at 1 uM by Kinome scan method relative to control
Serine/threonine-protein kinase pim-1 (Homo sapiens), sequence (P11309 whole entry, looked up): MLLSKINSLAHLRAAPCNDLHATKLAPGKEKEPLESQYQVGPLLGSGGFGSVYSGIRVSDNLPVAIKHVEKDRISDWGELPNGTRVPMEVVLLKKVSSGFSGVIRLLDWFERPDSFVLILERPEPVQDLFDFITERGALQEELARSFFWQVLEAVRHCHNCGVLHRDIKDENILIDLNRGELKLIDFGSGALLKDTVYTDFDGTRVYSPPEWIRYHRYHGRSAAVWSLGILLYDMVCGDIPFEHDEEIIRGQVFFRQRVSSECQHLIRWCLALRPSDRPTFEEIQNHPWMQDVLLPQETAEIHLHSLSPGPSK

[12] = molecular target: Serine/threonine-protein kinase pim-3 (Homo sapiens) (UniProt Q86V86); experiment: Inhibition of PIM3 (unknown origin) assessed as remaining activity at 1 uM by Kinome scan method relative to control
[13] = molecular target: Serine/threonine-protein kinase N1 (Homo sapiens) (UniProt Q16512); experiment: Inhibition of PKN1 (unknown origin) assessed as remaining activity at 1 uM by Kinome scan method relative to control
Serine/threonine-protein kinase N1 (Homo sapiens), sequence (Q16512 2-942 limits assumed): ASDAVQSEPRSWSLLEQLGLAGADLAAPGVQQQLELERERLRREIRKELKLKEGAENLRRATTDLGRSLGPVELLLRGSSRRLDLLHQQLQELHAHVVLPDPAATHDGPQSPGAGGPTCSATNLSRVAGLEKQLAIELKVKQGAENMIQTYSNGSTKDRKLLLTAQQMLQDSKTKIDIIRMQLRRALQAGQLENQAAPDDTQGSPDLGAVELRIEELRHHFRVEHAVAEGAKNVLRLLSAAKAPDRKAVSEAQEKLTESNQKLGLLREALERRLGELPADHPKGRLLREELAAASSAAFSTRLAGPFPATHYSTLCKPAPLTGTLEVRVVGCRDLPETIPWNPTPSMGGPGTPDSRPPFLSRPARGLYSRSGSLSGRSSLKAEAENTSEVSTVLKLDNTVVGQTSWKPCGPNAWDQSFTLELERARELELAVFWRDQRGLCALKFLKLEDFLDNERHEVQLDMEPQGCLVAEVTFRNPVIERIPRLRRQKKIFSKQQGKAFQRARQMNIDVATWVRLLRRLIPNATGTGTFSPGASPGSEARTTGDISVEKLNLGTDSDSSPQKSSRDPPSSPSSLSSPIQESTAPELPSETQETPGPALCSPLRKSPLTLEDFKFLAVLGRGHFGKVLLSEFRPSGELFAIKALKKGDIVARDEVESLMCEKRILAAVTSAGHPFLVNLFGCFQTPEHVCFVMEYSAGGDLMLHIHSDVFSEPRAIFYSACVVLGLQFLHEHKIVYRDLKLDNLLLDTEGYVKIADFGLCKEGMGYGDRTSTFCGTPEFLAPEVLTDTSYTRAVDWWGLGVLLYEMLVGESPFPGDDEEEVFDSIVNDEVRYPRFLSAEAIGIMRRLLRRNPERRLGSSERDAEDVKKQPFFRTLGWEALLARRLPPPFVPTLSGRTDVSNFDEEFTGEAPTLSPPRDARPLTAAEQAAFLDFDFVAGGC

[14] = molecular target: Serine/threonine-protein kinase RIO2 (Homo sapiens) (UniProt Q9BVS4); experiment: Inhibition of RIOK2 (unknown origin) assessed as remaining activity at 1 uM by Kinome scan method relative to control
Serine/threonine-protein kinase RIO2 (Homo sapiens), sequence (Q9BVS4 whole entry, looked up): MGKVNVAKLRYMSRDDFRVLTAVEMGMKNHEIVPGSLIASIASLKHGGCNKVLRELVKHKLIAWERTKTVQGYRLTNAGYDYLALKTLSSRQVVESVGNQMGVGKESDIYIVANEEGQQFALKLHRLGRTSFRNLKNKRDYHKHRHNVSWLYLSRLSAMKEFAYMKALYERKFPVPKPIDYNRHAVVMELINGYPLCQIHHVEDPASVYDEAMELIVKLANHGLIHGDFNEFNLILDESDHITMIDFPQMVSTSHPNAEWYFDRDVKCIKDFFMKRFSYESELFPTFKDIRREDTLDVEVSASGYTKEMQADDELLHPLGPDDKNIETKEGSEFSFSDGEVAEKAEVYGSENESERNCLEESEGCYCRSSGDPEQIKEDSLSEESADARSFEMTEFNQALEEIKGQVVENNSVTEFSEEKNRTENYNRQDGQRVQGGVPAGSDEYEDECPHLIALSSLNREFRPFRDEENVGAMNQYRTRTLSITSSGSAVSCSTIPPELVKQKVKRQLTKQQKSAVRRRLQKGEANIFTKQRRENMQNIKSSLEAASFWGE

[15] = molecular target: Serine/threonine-protein kinase 26 (Homo sapiens, UniProt Q9P289); experiment: Binding affinity to MST4 (unknown origin) assessed as dissociation constant
[16] = molecular target: Serine/threonine-protein kinase TAO1 (Homo sapiens, UniProt Q7L7X3); experiment: Binding affinity to TAOK1 (unknown origin) assessed as dissociation constant
[17] = tested on: RAW264.7; experiment: Inhibition of MST1/2 (unknown origin) in mouse RAW264.7 cells assessed as H2O2 stimulated MST1/2 autophosphorylation level at 1 to 3 uM by immunoblot analysis; format: cell-based; details: dose 1-3 µM
[18] = tested on: HepG2; experiment: Induction of apoptosis in human HepG2 cells assessed as viable cells at 3 uM by annexinV staining (Rvb =95.0 %); format: functional; details: read-out: Activity
[19] = tested on: HepG2; experiment: Induction of apoptosis in human HepG2 cells overexpressing MST2 assessed as early apoptosis cells at 3 uM by annexinV staining (Rvb =13.6 %); format: functional
[20] = species: Homo sapiens; experiment: Inhibition of recombinant His-tagged full-length MST1 D109A mutant (unknown origin) expressing in Escherichia coli assessed as GST-tagged MOB1 phosphorylation level at 0.01 to 1 uM incubated for 15 min by immunoblot analysis; details: dose 0.01-1 µM
[21] = AUC (0 to infinity) in male Sprague-Dawley rat at 5 mg/kg, iv measured for 24 hrs by LC-MS/MS analysis; format: ADME, organism-based; details: in vivo
How it was run: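 Sprague-Dawley rats, single intravenous or oral dose. Parameters (half-life, AUC, bioavailability) reported in a supplementary table.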

[22] = tested on: Mus musculus; experiment: In vivo inhibition of MST1/2 in mouse assessed as MOB1 phosphorylation level at 1 mg/kg, ip administration and measured after between 1.5 to 6 hrs by immunoblot analysis; format: functional, organism-based; details: time 1.5-6 hrs
How it was run: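 Wild-type mice received 1 mg/kg intraperitoneally, with vehicle of 0.1% citric acid aqueous solution containing 20% Kolliphor HS 15. Livers were harvested over 0–12 h and lysates immunoblotted for p-MOB1 and p-YAP, normalized to control. Means ± SD, n = 3.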

[23] = tested on: Mus musculus; experiment: Protection against Mst1fl/fl Mst2fl/fl-Alb-Cre double knockout mouse assessed as Ki67-positive cells at 1 mg/kg, ip administrated twice a day for 2 days measured after 36 hrs by immunohistochemical staining; format: functional, organism-based; details: Liver, time 2.0 day
[24] = molecular target: Serine/threonine-protein kinase 3 (Homo sapiens, UniProt Q13188, D109A)
Serine/threonine-protein kinase 3, sequence (Q13188 whole entry D109A): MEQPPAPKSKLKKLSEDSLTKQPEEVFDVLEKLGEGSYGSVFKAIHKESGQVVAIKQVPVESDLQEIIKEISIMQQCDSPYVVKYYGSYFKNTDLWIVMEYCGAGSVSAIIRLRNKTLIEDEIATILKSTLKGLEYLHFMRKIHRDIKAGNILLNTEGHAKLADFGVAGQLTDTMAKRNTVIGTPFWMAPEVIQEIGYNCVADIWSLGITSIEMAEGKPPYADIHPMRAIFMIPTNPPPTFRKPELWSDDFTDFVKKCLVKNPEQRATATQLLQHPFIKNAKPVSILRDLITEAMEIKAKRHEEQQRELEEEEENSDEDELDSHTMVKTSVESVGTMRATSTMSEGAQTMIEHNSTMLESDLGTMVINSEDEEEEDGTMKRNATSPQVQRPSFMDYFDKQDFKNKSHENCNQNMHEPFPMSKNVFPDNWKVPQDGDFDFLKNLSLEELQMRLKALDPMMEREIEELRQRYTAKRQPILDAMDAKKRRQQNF

[25] = molecular target: T1, Serine/threonine-protein kinase 4 (Homo sapiens, UniProt Q13043)
T1 sequence (Q13043 whole entry): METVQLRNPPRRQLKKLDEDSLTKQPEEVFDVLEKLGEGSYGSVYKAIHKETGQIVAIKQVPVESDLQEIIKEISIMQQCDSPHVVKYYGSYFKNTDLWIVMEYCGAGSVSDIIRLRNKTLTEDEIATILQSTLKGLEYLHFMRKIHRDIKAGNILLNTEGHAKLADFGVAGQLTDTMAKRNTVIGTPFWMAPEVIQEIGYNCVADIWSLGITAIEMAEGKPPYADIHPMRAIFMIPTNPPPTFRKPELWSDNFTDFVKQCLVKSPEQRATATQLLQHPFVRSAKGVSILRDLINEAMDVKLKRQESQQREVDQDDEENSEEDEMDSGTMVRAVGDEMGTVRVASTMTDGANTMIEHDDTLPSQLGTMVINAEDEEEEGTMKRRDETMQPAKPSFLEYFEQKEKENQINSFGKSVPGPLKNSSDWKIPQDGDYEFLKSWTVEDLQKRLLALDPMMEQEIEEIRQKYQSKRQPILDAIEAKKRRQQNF

CN1C(=O)c2sccc2N(C)c2nc(Nc3ccc(S(N)(=O)=O)cc3)ncc21
Activity [1]: 84%
Activity [2]: 100%
Activity [3]: 84%
Activity [4]: 100%
Activity [5]: 64%
Activity [6]: 99%
Activity [7]: 96%
Activity [8]: 91%
Activity [9]: 100%
Activity [10]: 100%
Activity [11]: 100%
Activity [12]: 100%
Activity [13]: 100%
Activity [14]: 95%
Kd [15]: 16 nM
Kd [16]: 180 nM
inhibition [17]: Active
viability at 3 µM [18]: 95%
Activity [19]: 5.12%
inhibition [20]: Active
AUC(0-inf) [21]: 1270 ng·h/mL
inhibition [22]: Active
Activity [23]: inactive
IC50 [24]: 1040 nM
IC50 [25]: 70.7 nM

Reference: ChEMBL document CHEMBL5705905, “Pharmacological targeting of kinases MST1 and MST2 augments tissue repair and regeneration” (Sci Transl Med, 2016)
